Tests used:
Pontederia vaginalis [1] = test: Post-emergence herbicidal activity against three-leaf stage Monochoria vaginalis under green-house condition by water injection treatment method; format: functional
How it was run: (§1)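 Greenhouse paddy test. Seed was sown on saturated Metro Mix, covered with about 0.5 cm mix and held 48 h dark at 30 °C, 95% RH; about 15 d from seed soaking to treatment. Treatment solution was injected into the water. Rates were set per pot surface area, with serial rates made by halving the volume delivered. Held at 16 h day length, 29 °C.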

Cyperus difformis = test: Post-emergence herbicidal activity against three-leaf stage Cyperus difformis under green-house condition by water injection treatment method; format: functional; how it was run: as §1
[2] = tested on: Schoenoplectiella juncoides; test: Post-emergence herbicidal activity against three-leaf stage Schoenoplectiella juncoides under green-house condition by water injection treatment method; format: functional; how it was run: as §1
Echinochloa crus-galli [3] = test: Post-emergence herbicidal activity against three-leaf stage Echinochloa crus-galli (barnyard grass) under green-house condition by water injection treatment method; format: functional; how it was run: as §1
Oryza sativa [4] = test: Phytotoxicity against three-leaf stage Oryza sativa (rice) under green-house condition by water injection treatment method; format: organism-based; how it was run: as §1
[5] = tested on: Schoenoplectiella juncoides; test: Post-emergence herbicidal activity against two to three-leaf stage Schoenoplectiella juncoides under field condition by foliar application method; format: functional
Echinochloa crus-galli [6] = test: Post-emergence herbicidal activity against 2-3-leaf stage Echinochloa crus-galli (barnyard grass) under field condition by foliar application method; format: functional
Oryza sativa [7] = test: Phytotoxicity against two to three-leaf stage indica Oryza sativa (rice) under field condition by foliar application method; format: organism-based; settings: in vivo
[8] = tested on: Schoenoplectiella juncoides; test: Post-emergence herbicidal activity against three-leaf stage Schoenoplectiella juncoides under field condition by water injection treatment method; format: functional
How it was run: (§2)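 Field trials: water-injected treatment applied to transplanted japonica rice and to weeds at the three-leaf stage, under rice-growing conditions in several countries.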

Pontederia vaginalis [9] = test: Post-emergence herbicidal activity against three-leaf stage Monochoria vaginalis under field condition by water injection treatment method; format: functional; how it was run: as §2
Oryza sativa [10] = test: Phytotoxicity against three-leaf stage Oryza sativa (rice) under field condition by water injection treatment method; format: organism-based; how it was run: as §2
Echinochloa crus-galli [11] = test: Post-emergence herbicidal activity against three-leaf stage Echinochloa crus-galli (barnyard grass) under field condition by water injection treatment method; format: functional; how it was run: as §2
Ipomoea hederacea = test: Post-emergence herbicidal activity against Ipomoea hederacea (ivy-leaved morning glory) compound treated as foliar application measured after 2 weeks; format: functional
How it was run: (§3)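 Greenhouse post-emergence foliar screen in 64 cm² pots. Seed treatments were used on some species to aid germination. Plants were grown 7–21 days at 23–29 °C day/22–28 °C night under a 15 h photoperiod. Sprayed at 2–12 cm height and the 1–4 true leaf stage.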

Veronica hederifolia = test: Post-emergence herbicidal activity against Veronica hederifolia compound treated as foliar application measured after 2 weeks; format: functional; how it was run: as §3
Abutilon theophrasti = test: Post-emergence herbicidal activity against Abutilon theophrasti (velvetleaf) compound treated as foliar application measured after 2 weeks; format: functional; how it was run: as §3
Amaranthus retroflexus = test: Post-emergence herbicidal activity against Amaranthus retroflexus compound treated as foliar application measured after 2 weeks; format: functional; how it was run: as §3
Ipomoea = test: Post-emergence herbicidal activity against Ipomoea spp. compound treated as foliar application measured after 2 weeks; format: functional; how it was run: as §3
Helianthus = test: Post-emergence herbicidal activity against Helianthus spp. compound treated as foliar application measured after 2 weeks; format: functional; how it was run: as §3
Chenopodium album = test: Post-emergence herbicidal activity against Chenopodium album compound treated as foliar application measured after 2 weeks; format: functional; how it was run: as §3
Datura stramonium = test: Post-emergence herbicidal activity against Datura stramonium compound treated as foliar application measured after 2 weeks; format: functional; how it was run: as §3
Xanthium strumarium = test: Post-emergence herbicidal activity against Xanthium strumarium (cocklebur) compound treated as foliar application measured after 2 weeks; format: functional; how it was run: as §3
[12] = Inhibition of acetolactatae synthase; settings: read-out: I50
How it was run: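 Barley ALS: etiolated shoots of 5–6 d old Hector Spring barley homogenized at 0–4 °C in 20 mM HEPES pH 7.2, 1 mM EDTA, 5 mM DTT, then 33% (NH4)2SO4 cut. Reaction: 20 mM HEPES pH 7.2, 5 mM MgCl2, 0.25 mM TPP, FAD, 22.5 mM pyruvate, 0.7% DMSO final, 37 °C, 30 min. Acid decarboxylation to acetoin, then creatine/1-naphthol colour read at 530 nm. Reported as I50 (nM).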

Avena fatua = test: Post-emergence herbicidal activity against Avena fatua compound treated as foliar application measured after 2 weeks; format: functional; how it was run: as §3
Oryza sativa [13] = test: Phytotoxicity against Oryza sativa (rice); format: organism-based; settings: in vivo
Digitaria sanguinalis = test: Post-emergence herbicidal activity against Digitaria sanguinalis (hairy crabgrass) compound treated as foliar application measured after 2 weeks; format: functional; how it was run: as §3
Sorghum halepense = test: Post-emergence herbicidal activity against Sorghum halepense (Johnson grass) compound treated as foliar application measured after 2 weeks; format: functional; how it was run: as §3
Setaria faberi = test: Post-emergence herbicidal activity against Setaria faberi (Giant Foxtail) compound treated as foliar application measured after 2 weeks; format: functional; how it was run: as §3
Echinochloa crus-galli [14] = test: Post-emergence herbicidal activity against Echinochloa crus-galli (barnyard grass) compound treated as foliar application measured after 2 weeks; format: functional; how it was run: as §3
Alopecurus = test: Post-emergence herbicidal activity against Alopecurus spp. compound treated as foliar application measured after 2 weeks; format: functional; how it was run: as §3
Fallopia convolvulus = test: Post-emergence herbicidal activity against Fallopia convolvulus compound treated as foliar application measured after 2 weeks; format: functional; how it was run: as §3
Stellaria media = test: Post-emergence herbicidal activity against Stellaria media compound treated as foliar application measured after 2 weeks; format: functional; how it was run: as §3
Echinochloa crus-galli [15] = test: Post-emergence herbicidal activity against 3-4-leaf stage Echinochloa crus-galli (barnyard grass) under field condition by foliar application method; format: functional
Oryza sativa [16] = test: Phytotoxicity against three to four-leaf stage japonica Oryza sativa (rice) under field condition by foliar application method; format: organism-based; settings: in vivo
Sesbania herbacea = test: Post-emergence herbicidal activity against three to four-leaf stage Sesbania herbacea under field condition by foliar application method; format: functional

Compound | GR80 (Pontederia vaginalis [1]) | GR80 (Cyperus difformis) | GR80 [2] | GR80 (Echinochloa crus-galli [3]) | GR20 (Oryza sativa [4]) | GR80 (Ipomoea hederacea) | GR80 (Veronica hederifolia) | GR80 (Abutilon theophrasti) | GR80 (Amaranthus retroflexus) | GR80 (Ipomoea) | GR80 (Helianthus) | GR80 (Chenopodium album) | GR80 (Datura stramonium) | GR80 (Xanthium strumarium) | GR80 (Avena fatua) | GR20 (Oryza sativa [13]) | GR80 (Digitaria sanguinalis) | GR80 (Sorghum halepense) | GR80 (Setaria faberi) | GR80 (Echinochloa crus-galli [14]) | also measured
COc1cnc(OC)n2nc(NS(=O)(=O)c3c(OCC(F)(F)F)cccc3C(F)(F)F)nc12 | 5 gAi/ha | 36 gAi/ha | 21 gAi/ha | 19 gAi/ha | 51 gAi/ha | – | – | – | – | – | – | – | – | – | – | – | – | – | – | – | –
COc1cnc(OC)n2nc(NS(=O)(=O)c3c(OC(CF)CF)cccc3C(F)(F)F)nc12 | 1 gAi/ha | 31 gAi/ha | 9 gAi/ha | 14 gAi/ha | 140 gAi/ha | – | – | – | – | – | – | – | – | – | – | – | – | – | – | – | GR80 [5]: 20 gAi/ha; GR80 (Echinochloa crus-galli [6]): 15 gAi/ha; GR10 (Oryza sativa [7]): > 70 gAi/ha; GR80 [8]: 15 gAi/ha; GR80 (Pontederia vaginalis [9]): 12 gAi/ha; GR10 (Oryza sativa [10]): 70 gAi/ha; GR80 (Echinochloa crus-galli [11]): 35 gAi/ha
COc1nccc2nc(NS(=O)(=O)c3c(Cl)cccc3Cl)nn12 | – | – | – | – | – | 475 ppm | 475 ppm | 475 ppm | 475 ppm | 475 ppm | 475 ppm | 475 ppm | 475 ppm | 475 ppm | 500 ppm | 500 ppm | 500 ppm | 500 ppm | 500 ppm | 500 ppm | IC50 [12]: 1040 nM; GR80 (Alopecurus): 500 ppm; GR80 (Fallopia convolvulus): 475 ppm; GR80 (Stellaria media): 475 ppm
COc1cnc(OC)n2nc(NS(=O)(=O)c3c(Cl)cccc3Cl)nc12 | – | – | – | – | – | 2 ppm | 2 ppm | 2 ppm | 2 ppm | 2 ppm | 2 ppm | 2 ppm | 2 ppm | 2 ppm | 8 ppm | 8 ppm | 8 ppm | 8 ppm | 8 ppm | 4 ppm | IC50 [12]: 0.6 nM; GR80 (Alopecurus): 8 ppm; GR80 (Fallopia convolvulus): 2 ppm; GR80 (Stellaria media): 2 ppm
CCOc1cccc(C(F)(F)F)c1S(=O)(=O)Nc1nc2c(OC)cnc(OC)n2n1 | 1 gAi/ha | – | 3 gAi/ha | 1 gAi/ha | 1 gAi/ha | 2 ppm | 2 ppm | 2 ppm | 2 ppm | 2 ppm | 2 ppm | 2 ppm | 2 ppm | 2 ppm | 191 ppm | 250 ppm | 191 ppm | 191 ppm | 191 ppm | 4 ppm | GR80 (Alopecurus): 191 ppm; GR80 (Fallopia convolvulus): 2 ppm; GR80 (Stellaria media): 2 ppm
COc1cnc(OC)n2nc(NS(=O)(=O)c3c(OCCF)cccc3C(F)(F)F)nc12 | 5.2 gAi/ha | 8 gAi/ha | 9 gAi/ha | 10 gAi/ha | 14 gAi/ha | 6 ppm | 6 ppm | 6 ppm | 6 ppm | 6 ppm | 6 ppm | 6 ppm | 6 ppm | 6 ppm | 66 ppm | 250 ppm | 66 ppm | 66 ppm | 66 ppm | 1 ppm | GR80 (Echinochloa crus-galli [15]): 12 gAi/ha; GR10 (Oryza sativa [16]): 12 gAi/ha; GR80 [5]: 4 gAi/ha; GR80 (Echinochloa crus-galli [6]): 5 gAi/ha; GR10 (Oryza sativa [7]): > 70 gAi/ha; GR80 [8]: 5 gAi/ha; GR80 (Pontederia vaginalis [9]): 4.4 gAi/ha; GR10 (Oryza sativa [10]): 8 gAi/ha; GR80 (Echinochloa crus-galli [11]): 19 gAi/ha; GR80 (Alopecurus): 66 ppm; GR80 (Fallopia convolvulus): 6 ppm; GR80 (Stellaria media): 6 ppm; GR80 (Sesbania herbacea): 10 gAi/ha
COc1cnc(OC)n2nc(NS(=O)(=O)c3c(OCC(F)F)cccc3C(F)(F)F)nc12 [PENOXSULAM] | <2 gAi/ha | 14 gAi/ha | 12 gAi/ha | 12 gAi/ha | 75 gAi/ha | – | – | – | – | – | – | – | – | – | – | – | – | – | – | – | GR80 (Echinochloa crus-galli [15]): 9 gAi/ha; GR10 (Oryza sativa [16]): 65 gAi/ha; GR80 [5]: 6 gAi/ha; GR80 (Echinochloa crus-galli [6]): 7 gAi/ha; GR10 (Oryza sativa [7]): > 70 gAi/ha; GR80 [8]: 9 gAi/ha; GR80 (Pontederia vaginalis [9]): 6 gAi/ha; GR10 (Oryza sativa [10]): 35 gAi/ha; GR80 (Echinochloa crus-galli [11]): 26 gAi/ha; GR80 (Sesbania herbacea): 7 gAi/ha

From ChEMBL document CHEMBL3046654, “Penoxsulam--structure-activity relationships of triazolopyrimidine sulfonamides” (Bioorg Med Chem, 2009)
